Measurements taken from BindingDB's records for doi:10.1016/j.bmc.2007.11.023 (2008).

Target: Mitochondrial complex I; NADH oxidoreductase (Bos taurus, UniProt P25708+P52505)
Test: Inhibition of NADH-ubiquinone oxidoreductase assessed as NADH oxidase activity in bovine heart submitochondrial particles
Method in brief: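 Bovine heart submitochondrial particles (sonicated mitochondria isolated by differential centrifugation) in air-saturated 75 mM sodium potassium phosphate, pH 7.4, with 1 mM each EDTA and MgCl2, at 30 °C and 42–219 µg/mL protein. Compounds added in methanol (≤2% v/v) and preincubated 4 min. The reaction is started with 0.16 mM NADH (final). Oxidation is followed over 4 min as A340 decrease. Means of 2–4 independent experiments.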

Sequence of Mitochondrial complex I; NADH oxidoreductase (P25708 21-464 limits assumed, other chains not shown): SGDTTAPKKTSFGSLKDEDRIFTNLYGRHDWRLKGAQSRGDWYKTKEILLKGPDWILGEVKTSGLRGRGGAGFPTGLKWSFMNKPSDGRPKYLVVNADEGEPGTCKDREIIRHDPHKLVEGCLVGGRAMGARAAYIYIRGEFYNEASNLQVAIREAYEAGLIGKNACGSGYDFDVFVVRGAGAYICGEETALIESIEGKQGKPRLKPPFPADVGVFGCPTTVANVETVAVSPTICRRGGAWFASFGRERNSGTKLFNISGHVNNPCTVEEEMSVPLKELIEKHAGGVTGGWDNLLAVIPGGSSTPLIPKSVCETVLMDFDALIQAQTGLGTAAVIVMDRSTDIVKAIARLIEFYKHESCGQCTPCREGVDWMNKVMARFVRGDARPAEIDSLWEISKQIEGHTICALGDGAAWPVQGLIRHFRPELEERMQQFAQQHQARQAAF

`CCCC1C(=O)C(C)(O)C(=O)N=C1C=CC(C)C/C=C/C(C)C` (configuration not stated) [IROMYCIN F] was tested, and the IC50 was > 25.3 µM.
In the case of `CCCC1(O)C(=O)C(C)C(=O)N=C1C=CC(C)C/C=C/C(C)C` (configuration not stated) [IROMYCIN E], the IC50 is reported as > 25.3 µM.
